Key:
[1] = Toxicity in Swiss Webster mouse assessed as stimulation of ambulatory activity by measuring total distance travelled at 30 mg/kg, ip measured every 5 mins for 2 hrs; assay type: organism-based; conditions: in vivo
[2] = Displacement of [3H]-Nisoxetine from NET in Sprague-Dawley rat frontal cortex membrane after 180 mins by microbeta scintillation counting method; assay type: cell membranes
[3] = Metabolic stability in rat liver microsomes assessed as compound remaining at 10 uM in presence of NADPH regenerating system by LC-MS/MS analysis; assay type: ADME, Microsome
[4] = Metabolic stability in rat liver microsomes assessed as compound remaining at 10 uM incubated for 60 mins in presence of NADPH regenerating system by LC-MS/MS analysis; assay type: ADME, Microsome; conditions: 1 h
D(4) dopamine receptor = biological target: T1, D(4) dopamine receptor (Homo sapiens, UniProt P21917); assay: Displacement of [3H]-N-methylspiperone from human D4.4 receptor expressed in HEK293 cell membranes measured after 60 mins by microbeta scintillation counting method; parameters: species or system Membrane
T1 sequence (P21917 whole entry): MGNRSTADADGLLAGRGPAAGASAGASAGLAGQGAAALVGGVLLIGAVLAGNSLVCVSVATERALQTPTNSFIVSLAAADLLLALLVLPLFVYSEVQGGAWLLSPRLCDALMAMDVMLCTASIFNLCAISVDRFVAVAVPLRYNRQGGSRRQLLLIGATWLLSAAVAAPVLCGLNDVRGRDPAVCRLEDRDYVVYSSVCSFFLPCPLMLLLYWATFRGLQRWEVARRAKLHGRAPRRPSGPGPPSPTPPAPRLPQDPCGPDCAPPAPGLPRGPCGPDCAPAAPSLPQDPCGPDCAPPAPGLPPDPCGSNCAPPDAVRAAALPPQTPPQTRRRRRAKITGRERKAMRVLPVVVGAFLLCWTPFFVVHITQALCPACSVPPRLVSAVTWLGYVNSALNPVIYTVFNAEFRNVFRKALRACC
Method in brief: (§1)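 Membranes from HEK293 cells stably expressing human D2LR, D3R or D4.4R; 20 μg/well protein (D2LR, D3R) or 30 μg/well (D4.4R); [3H]-N-methylspiperone 0.4 nM final; half-log dilutions in 30% DMSO, triplicate; 60 min RT; nonspecific 10 μM (+)-butaclamol.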

D(2) dopamine receptor = D(2) dopamine receptor (Homo sapiens, UniProt P14416); assay: Displacement of [3H]-N-methylspiperone from human D2L receptor expressed in HEK293 cell membranes measured after 60 mins by microbeta scintillation counting method; parameters: species or system Membrane; method in brief: as §1
[5] = biological target: Sigma non-opioid intracellular receptor 1 (Cavia porcellus, UniProt Q60492); assay: Displacement of [3H](+)-pentazocine from sigma 1 receptor in guinea pig brain cortex membranes after 120 mins by scintillation counting analysis; assay type: cell membranes, Membrane
Method in brief: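 Male guinea pig cortex membranes in 10 mM Tris-HCl/0.32 M sucrose pH 7.4, 5.0 mg/well original wet weight; [3H](+)-pentazocine 3 nM final; inhibitor serial dilutions in 30% DMSO vehicle, triplicate; 120 min at RT; nonspecific with 10 μM PRE084 or (+)-pentazocine.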

[6] = Selectivity ratio of Ki for sigma 1 receptor in guinea pig brain cortex membranes to Ki for DAT in Sprague-Dawley rat striatum membranes; assay type: cell membranes
D(3) dopamine receptor = D(3) dopamine receptor (Homo sapiens, UniProt P35462); assay: Displacement of [3H]-N-methylspiperone from human D3 receptor expressed in HEK293 cell membranes measured after 60 mins by microbeta scintillation counting method; parameters: species or system Membrane; method in brief: as §1
Rattus norvegicus = species on record: Rattus norvegicus; assay: Selectivity ratio of Ki for SERT in Sprague-Dawley rat midbrain membranes to Ki for DAT in Sprague-Dawley rat striatum membranes
[7] = Toxicity in Swiss Webster mouse assessed as stimulation of ambulatory activity by measuring total distance travelled at 1 to 30 mg/kg, ip measured every 5 mins for 2 hrs; assay type: organism-based; conditions: in vivo, dose 1-30 mg/kg
[8] = biological target: Sodium-dependent dopamine transporter (Rattus norvegicus, UniProt P23977); assay: Displacement of [3H]WIN35428 from DAT in Sprague-Dawley rat striatal membranes incubated for 120 mins by microbeta scintillation counting method; assay type: cell membranes, Striatum, Membrane
[9] = biological target: Sodium-dependent serotonin transporter (Rattus norvegicus, UniProt P31652); assay: Displacement of [3H]citalopram from SERT in Sprague-Dawley rat midbrain membranes incubated for 60 mins by microbeta scintillation counting method; assay type: cell membranes, Membrane
[10] = Metabolic stability in mouse liver microsomes assessed as compound remaining at 10 uM incubated for 60 mins in presence of NADPH regenerating system by LC-MS/MS analysis; assay type: ADME, Microsome; conditions: 1 h

D(2) dopamine receptor, sequence (P14416 whole entry): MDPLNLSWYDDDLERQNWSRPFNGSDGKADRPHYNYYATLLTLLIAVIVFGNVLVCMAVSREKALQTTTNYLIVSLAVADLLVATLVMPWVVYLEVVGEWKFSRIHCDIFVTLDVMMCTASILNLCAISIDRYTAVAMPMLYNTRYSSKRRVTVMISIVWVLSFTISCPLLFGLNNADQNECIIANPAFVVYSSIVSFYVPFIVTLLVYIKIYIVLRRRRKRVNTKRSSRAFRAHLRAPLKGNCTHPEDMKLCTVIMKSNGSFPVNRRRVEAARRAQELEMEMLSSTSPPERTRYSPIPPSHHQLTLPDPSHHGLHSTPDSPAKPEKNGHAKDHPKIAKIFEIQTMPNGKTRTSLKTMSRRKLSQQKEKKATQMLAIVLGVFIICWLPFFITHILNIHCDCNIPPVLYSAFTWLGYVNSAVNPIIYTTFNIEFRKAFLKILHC
D(3) dopamine receptor, sequence (P35462 whole entry): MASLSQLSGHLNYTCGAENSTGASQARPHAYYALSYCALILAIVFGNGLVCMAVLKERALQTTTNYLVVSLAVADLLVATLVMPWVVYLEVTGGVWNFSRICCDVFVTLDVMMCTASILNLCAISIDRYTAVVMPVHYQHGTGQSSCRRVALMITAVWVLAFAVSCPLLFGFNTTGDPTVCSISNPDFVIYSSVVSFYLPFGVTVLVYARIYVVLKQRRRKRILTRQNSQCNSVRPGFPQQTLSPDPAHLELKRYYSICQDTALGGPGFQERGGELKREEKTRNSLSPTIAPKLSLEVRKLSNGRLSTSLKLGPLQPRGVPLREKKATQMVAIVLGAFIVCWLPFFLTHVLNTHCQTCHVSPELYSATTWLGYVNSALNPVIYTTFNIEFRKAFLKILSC
Sigma non-opioid intracellular receptor 1, sequence (Q60492 whole entry): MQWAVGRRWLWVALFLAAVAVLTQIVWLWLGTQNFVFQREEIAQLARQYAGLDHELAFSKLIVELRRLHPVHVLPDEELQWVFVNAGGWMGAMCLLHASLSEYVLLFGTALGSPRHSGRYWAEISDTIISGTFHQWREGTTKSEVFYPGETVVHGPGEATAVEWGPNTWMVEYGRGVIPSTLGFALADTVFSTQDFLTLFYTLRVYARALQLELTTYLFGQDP
Sodium-dependent dopamine transporter, sequence (P23977 whole entry): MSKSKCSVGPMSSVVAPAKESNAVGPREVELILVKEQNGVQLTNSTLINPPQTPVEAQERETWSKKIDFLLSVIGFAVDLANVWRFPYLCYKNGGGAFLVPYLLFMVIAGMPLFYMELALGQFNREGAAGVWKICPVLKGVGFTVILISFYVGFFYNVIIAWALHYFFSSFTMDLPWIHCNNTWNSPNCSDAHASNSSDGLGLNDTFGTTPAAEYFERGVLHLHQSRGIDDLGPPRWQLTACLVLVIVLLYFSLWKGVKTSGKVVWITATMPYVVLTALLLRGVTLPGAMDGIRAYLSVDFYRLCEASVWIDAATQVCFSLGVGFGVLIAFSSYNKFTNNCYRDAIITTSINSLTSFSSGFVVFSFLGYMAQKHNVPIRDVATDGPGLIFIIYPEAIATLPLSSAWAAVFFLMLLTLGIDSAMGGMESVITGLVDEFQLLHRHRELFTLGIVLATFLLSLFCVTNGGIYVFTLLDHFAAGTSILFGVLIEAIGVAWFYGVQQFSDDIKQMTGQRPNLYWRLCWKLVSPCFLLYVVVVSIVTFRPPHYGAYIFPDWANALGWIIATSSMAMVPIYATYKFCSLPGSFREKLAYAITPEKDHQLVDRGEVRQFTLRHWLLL
Sodium-dependent serotonin transporter, sequence (P31652 whole entry): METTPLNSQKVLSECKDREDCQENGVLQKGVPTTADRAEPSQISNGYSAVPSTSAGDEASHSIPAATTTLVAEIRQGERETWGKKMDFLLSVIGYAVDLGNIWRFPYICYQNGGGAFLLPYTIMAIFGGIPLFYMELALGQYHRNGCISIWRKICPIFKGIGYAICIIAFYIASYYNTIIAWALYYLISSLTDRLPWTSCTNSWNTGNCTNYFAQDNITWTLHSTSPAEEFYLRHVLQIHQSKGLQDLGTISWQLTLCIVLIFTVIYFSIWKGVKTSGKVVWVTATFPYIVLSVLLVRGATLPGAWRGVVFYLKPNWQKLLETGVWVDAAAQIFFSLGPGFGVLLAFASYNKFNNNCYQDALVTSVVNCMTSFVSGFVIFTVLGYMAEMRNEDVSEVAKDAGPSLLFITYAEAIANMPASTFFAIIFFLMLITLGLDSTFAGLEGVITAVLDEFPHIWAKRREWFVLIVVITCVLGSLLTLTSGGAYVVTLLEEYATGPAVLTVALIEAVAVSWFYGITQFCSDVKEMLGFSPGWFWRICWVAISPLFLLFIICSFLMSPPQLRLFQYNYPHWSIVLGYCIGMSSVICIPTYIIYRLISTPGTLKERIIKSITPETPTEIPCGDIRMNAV

## COC(=O)[C@H]1[C@@H](OC(=O)c2ccccc2)C[C@@H]2CC[C@H]1N2C [COCAINE]
[1]
  Activity: 8000 cm

## [O-][S+](CCNC1CCN(Cc2ccc(F)cc2)CC1)C(c1ccc(F)cc1)c1ccc(F)cc1 (stereo unspecified)
[2]
  Ki: 11.2 µM
[3]
  Stabilty: 100%
[4]
  Stabilty: 95%
D(4) dopamine receptor
  Ki: 76.8 µM
D(2) dopamine receptor
  Ki: 12.4 µM
[5]
  Ki: 0.0265 µM
[6]
  Ratio Ki: 0.52
D(3) dopamine receptor
  Ki: 12.4 µM
Rattus norvegicus
  Ratio Ki: 7.37
[7]
  Activity: < 3000 cm

## O=C(c1ccc(F)cc1F)N1CCC(NCCSC(c2ccc(F)cc2)c2ccc(F)cc2)CC1
[8]
  Ki: 0.03 µM
[2]
  Ki: 1.62 µM
[3]
  Stabilty: 100%
[4]
  Stabilty: 85%
D(2) dopamine receptor
  Ki: 7.44 µM
[5]
  Ki: 0.0206 µM
D(3) dopamine receptor
  Ki: 3.26 µM
[7]
  Activity: < 3000 cm
[9]
  Ki: 0.296 µM
[10]
  Stabilty: 33%

Source: ChEMBL document CHEMBL4706586, “Structure-activity relationships for a series of (Bis(4-fluorophenyl)methyl)sulfinylethyl-aminopiperidines and -piperidine amines at the dopamine transporter: Bioisosteric replacement of the piperazine improves metabolic stability” (Eur J Med Chem, 2020)
